≈ marks a conversion by molar mass, not a printed value. Calls of active or inactive are those of the source. The calls are words filed in the database; no cut-off is given here.
How the values were obtained:
Type in all cases: functional
Aspergillus niger [1] = experiment: Antifungal activity Aspergillus niger NCIM 545 at 100 ug/disc by agar-well diffusion assay; conditions: for zone of inhibition at 100 µg/disc: read-out: DIZ
Summary of the method: (§1)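 Agar-well diffusion screen against standard strains. Zone of inhibition is the read-out. Chloramphenicol, nystatin and ravuconazole were run as positive controls.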

Escherichia coli [2] = experiment: Antibacterial activity Escherichia coli NCIM 2109 after 24 hrs by NCCLS method
Summary of the method: (§2)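 Broth microdilution MIC per NCCLS. Compounds dissolved in DMSO, serially diluted in growth medium, incubated at 37 °C. Read at 24 h for bacteria and 24–72 h for fungi. MIC90 taken as the first well with about 90% growth reduction relative to the drug-free well.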

Escherichia coli [3] = experiment: Antibacterial activity Escherichia coli NCIM 2109 at 100 ug/disc by agar-well diffusion assay; conditions: for zone of inhibition at 100 µg/disc: read-out: DIZ; summary of the method: as §1
Pseudomonas aeruginosa [4] = experiment: Antibacterial activity Pseudomonas aeruginosa NCIM 2036 at 100 ug/disc by agar-well diffusion assay; summary of the method: as §1
Staphylococcus aureus [5] = experiment: Antibacterial activity Staphylococcus aureus NCIM 2079 at 100 ug/disc by agar-well diffusion assay; conditions: for zone of inhibition at 100 µg/disc: read-out: DIZ; summary of the method: as §1
Staphylococcus aureus [6] = experiment: Antibacterial activity Staphylococcus aureus NCIM 2079 after 24 hrs by NCCLS method; summary of the method: as §2
Bacillus subtilis [7] = experiment: Antibacterial activity Bacillus subtilis NCIM 2250 after 24 hrs by NCCLS method; summary of the method: as §2
Candida albicans [8] = experiment: Antifungal activity Candida albicans NCIM 3471 at 100 ug/disc by agar-well diffusion assay; conditions: for zone of inhibition at 100 µg/disc: read-out: DIZ; summary of the method: as §1
Bacillus subtilis [9] = experiment: Antibacterial activity Bacillus subtilis NCIM 2250 at 100 ug/disc by agar-well diffusion assay; conditions: for zone of inhibition at 100 µg/disc: read-out: DIZ; summary of the method: as §1
Aspergillus niger [10] = experiment: Antifungal activity Aspergillus niger NCIM 545 after 24 to 72 hrs by NCCLS method; summary of the method: as §2
Pseudomonas aeruginosa [11] = experiment: Antibacterial activity Pseudomonas aeruginosa NCIM 2036 after 24 hrs by NCCLS method; summary of the method: as §2
Candida albicans [12] = experiment: Antifungal activity Candida albicans NCIM 3471 after 24 to 72 hrs by NCCLS method; summary of the method: as §2

| MIC (Escherichia coli [2]; NCIM 2109, 24 h) [µg/mL] | MIC (Staphylococcus aureus [6]) | MIC (Bacillus subtilis [7]) | MIC (Aspergillus niger [10]) | MIC (Pseudomonas aeruginosa [11]) | MIC (Candida albicans [12]) | MIC (Bacillus subtilis [7]; NCIM 2250, 24 h) [µg/mL] | SMILES | zone of inhibition at 100 µg/disc (Escherichia coli [3]) [mm] | diameter of the inhibition zone (DIZ) (Pseudomonas aeruginosa [4]) | diameter of the inhibition zone (DIZ) (Staphylococcus aureus [5]) | diameter of the inhibition zone (DIZ) (Bacillus subtilis [9]) | zone of inhibition at 100 µg/disc (Aspergillus niger [1]) [mm] | zone of inhibition at 100 µg/disc (Candida albicans [8]) [mm] | zone of inhibition at 100 µg/disc (Bacillus subtilis [9]) [mm] | other results |
| --- | --- | --- | --- | --- | --- | --- | --- | --- | --- | --- | --- | --- | --- | --- | --- |
| > 64 | inactive | inactive | inactive | inactive | inactive |  | O=[N+]([O-])c1ccc(-c2csc(N/N=C(/Cn3cncn3)c3ccc(Br)cc3)n2)cc1 | 14 | inactive | inactive | inactive |  |  |  | diameter of the inhibition zone (DIZ) (Aspergillus niger [1]): inactive; diameter of the inhibition zone (DIZ) (Candida albicans [8]): inactive |
|  | inactive | inactive | 32 µg/mL (≈ 50.6 µM) | inactive | 64 µg/mL (≈ 101 µM) |  | FC(F)(F)c1cc(/C(Cn2cncn2)=N\Nc2nc(-c3cc(C(F)(F)F)cc(C(F)(F)F)c3)cs2)cc(C(F)(F)F)c1 | 13.1 | inactive | inactive | inactive | 15.2 | 11.7 |  | MIC (Escherichia coli [2]): inactive |
| > 64 | inactive |  | > 64 µg/mL | inactive | > 64 µg/mL | > 64 | O=[N+]([O-])c1ccc(-c2csc(N/N=C(/Cn3cncn3)c3ccc(Cl)cc3)n2)cc1 | 10.6 | inactive | inactive |  | 14.5 | 11.7 | 12.2 |  |
| > 64 | inactive | inactive | > 64 µg/mL | inactive | > 64 µg/mL |  | Brc1ccc(/C(Cn2cncn2)=N\Nc2nc(-c3ccc(Br)cc3)cs2)cc1 | 10.9 | inactive | inactive | inactive | 15.3 | 13.9 |  |  |
| > 64 |  |  | 16 µg/mL (≈ 38.8 µM) | inactive | 32 µg/mL (≈ 77.5 µM) | 32 (≈ 77.5 µM) | Fc1ccc(/C(Cn2cncn2)=N\Nc2nc(-c3ccc(Cl)cc3)cs2)cc1 | 15.9 | inactive |  |  | 20.7 | 18.8 | 20.5 | zone of inhibition at 100 µg/disc (Staphylococcus aureus [5]): 22.3 mm; MIC (Staphylococcus aureus [6]; NCIM 2079, 24 h): 64 µg/mL (≈ 155 µM) |
|  | inactive | inactive | 32 µg/mL (≈ 73.1 µM) | inactive | 1 µg/mL (≈ 2.29 µM) |  | C[C@@H](c1nc(-c2ccc(C#N)cc2)cs1)[C@](O)(Cn1cncn1)c1ccc(F)cc1F [RAVUCONAZOLE] |  | inactive | inactive | inactive | 20.2 | 28.6 |  | MIC (Escherichia coli [2]): inactive; diameter of the inhibition zone (DIZ) (Escherichia coli [3]): inactive |
| > 64 | inactive | inactive | 64 µg/mL (≈ 124 µM) |  | inactive |  | Fc1ccc(/C(Cn2cncn2)=N\Nc2nc(-c3cc(C(F)(F)F)cc(C(F)(F)F)c3)cs2)cc1 | 14.9 |  | inactive | inactive | 13.8 |  |  | zone of inhibition at 100 µg/disc (Pseudomonas aeruginosa [4]; read-out: DIZ): 23.9 mm; diameter of the inhibition zone (DIZ) (Candida albicans [8]): inactive; MIC (Pseudomonas aeruginosa [11]; NCIM 2036, 24 h): 32 µg/mL (≈ 62.2 µM) |
| > 64 |  |  | 32 µg/mL (≈ 77.5 µM) | inactive | 32 µg/mL (≈ 77.5 µM) | 64 (≈ 155 µM) | Fc1ccc(-c2csc(N/N=C(/Cn3cncn3)c3ccc(Cl)cc3)n2)cc1 | 13.9 | inactive |  |  | 18.8 | 19.1 | 16.8 | zone of inhibition at 100 µg/disc (Staphylococcus aureus [5]): 25.7 mm; MIC (Staphylococcus aureus [6]; NCIM 2079, 24 h): 32 µg/mL (≈ 77.5 µM) |

From ChEMBL document CHEMBL2040750, “Hybrids of ravuconazole: synthesis and biological evaluation” (2012)
